Data as given in ChEMBL document CHEMBL4396915, “Synthesis of new thiazolyl-pyrazolyl-1,2,3-triazole derivatives as potential antimicrobial agents” (2019).
In brackets after ≈: the same amount, converted by molar mass. Activity calls are given as the source filed them. No cut-off for these calls is given here.

How the values were obtained:
Format in all cases: functional
Aspergillus niger [1] = experiment: Antifungal activity against Aspergillus niger NCIM 504 assessed as inhibition of fungal growth incubated for 48 to 72 hrs by broth microdilution susceptibility method
Procedure, shortened: (§1)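 Tube micro-dilution in Sabouraud liquid medium. Stocks were made in DMSO and serially diluted twofold in broth to final […]. Tubes inoculated with organisms grown in potato dextrose broth and held 48-72 h at 30 C. MIC is the lowest concentration with no growth. DMSO and uninoculated-media controls were included, in triplicate.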

Escherichia coli = experiment: Antibacterial activity against Escherichia coli NCIM 2574 assessed as zone of inhibition at 80 ug/well incubated for 24 to 48 hrs by agar well diffusion method; conditions: for zone of inhibition at 80 µg/disc: read-out: IZ
Procedure, shortened: (§2)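 Strains from NCIM kept on nutrient agar slants at 4 C and grown overnight at 37 C in nutrient broth. 500 microlitres of 24-48 h culture swabbed onto nutrient agar. Compounds in DMSO loaded into 5 mm wells, with a DMSO vehicle plate and streptomycin reference. Incubated 24-48 h at 37 C. Zone of inhibition measured in mm and averaged over 4 replicates.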

Candida albicans [2] = experiment: Antifungal activity against Candida albicans NCIM 3100 assessed as inhibition of fungal growth incubated for 48 to 72 hrs by broth microdilution susceptibility method; procedure, shortened: as §1
Proteus mirabilis = experiment: Antibacterial activity against Proteus mirabilis NCIM 2388 assessed as zone of inhibition at 80 ug/well incubated for 24 to 48 hrs by agar well diffusion method; procedure, shortened: as §2
[3] = tested on: Staphylococcus epidermidis; experiment: Antibacterial activity against Staphylococcus albus NCIM 2178 assessed as zone of inhibition at 80 ug/well incubated for 24 to 48 hrs by agar well diffusion method; conditions: for zone of inhibition at 80 µg/disc: read-out: IZ; procedure, shortened: as §2
Aspergillus niger [4] = experiment: Antifungal activity against Aspergillus niger NCIM 504 assessed as zone of inhibition at 80 ug/well incubated for 48 to 72 hrs by agar well diffusion method; conditions: for zone of inhibition at 80 µg/disc: read-out: IZ
Procedure, shortened: (§3)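 Fungi kept on potato dextrose agar slants and grown in potato dextrose broth. 500 microlitres of 48-72 h spore suspension swabbed onto Mueller Hinton agar. Compounds in DMSO loaded into 5 mm wells, with a DMSO vehicle plate and fluconazole/ravuconazole positive-control plate. Incubated 48-72 h at 30 C. Clear zone measured in mm, mean of five replicates.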

Candida albicans [5] = experiment: Antifungal activity against Candida albicans NCIM 3100 assessed as zone of inhibition at 80 ug/well incubated for 48 to 72 hrs by agar well diffusion method; conditions: for zone of inhibition at 80 µg/disc: read-out: IZ; procedure, shortened: as §3
Rhodotorula glutinis [6] = experiment: Antifungal activity against Rhodotorula glutinis NCIM 3168 assessed as inhibition of fungal growth incubated for 48 to 72 hrs by broth microdilution susceptibility method; procedure, shortened: as §1
Rhodotorula glutinis [7] = experiment: Antifungal activity against Rhodotorula glutinis NCIM 3168 assessed as zone of inhibition at 80 ug/well incubated for 48 to 72 hrs by agar well diffusion method; conditions: for zone of inhibition at 80 µg/disc: read-out: IZ; procedure, shortened: as §3

| Structure (SMILES) | MIC (Aspergillus niger [1]) | zone of inhibition at 80 µg/disc (Escherichia coli) [mm] | MIC (Candida albicans [2]) | inhibition zone (IZ) (Proteus mirabilis) | zone of inhibition at 80 µg/disc [3] [mm] | zone of inhibition at 80 µg/disc (Aspergillus niger [4]) [mm] | zone of inhibition at 80 µg/disc (Candida albicans [5]) [mm] | MIC (Rhodotorula glutinis [6]) | zone of inhibition at 80 µg/disc (Rhodotorula glutinis [7]) [mm] | zone of inhibition at 80 µg/disc (Proteus mirabilis; read-out: IZ) [mm] | inhibition zone (IZ) (Aspergillus niger [4]) | inhibition zone (IZ) (Candida albicans [5]) | inhibition zone (IZ) (Rhodotorula glutinis [7]) | inhibition zone (IZ) (Escherichia coli) | inhibition zone (IZ) [3] |
| --- | --- | --- | --- | --- | --- | --- | --- | --- | --- | --- | --- | --- | --- | --- | --- |
| Cc1nc(-c2ccc(Br)cc2)sc1-c1nn(-c2ccccc2)cc1-c1cn(Cc2ccccc2)nn1 | 62.5 µg/mL (≈ 113 µM) | 11.5 | 125 µg/mL (≈ 226 µM) | inactive | 14.6 | 13.4 | 14.6 | 62.5 µg/mL (≈ 113 µM) | 16.2 | – | – | – | – | – | – |
| Cc1ccc(Cn2cc(-c3cn(-c4ccccc4)nc3-c3sc(-c4ccc(Br)cc4)nc3C)nn2)cc1 | 31.2 µg/mL (≈ 55.1 µM) | 11.6 | inactive | inactive | 12.6 | 12.4 | 14.6 | 125 µg/mL (≈ 220 µM) | 13.3 | – | – | – | – | – | – |
| CN[C@@H]1[C@H](O[C@H]2[C@H](O[C@H]3[C@H](O)[C@@H](O)[C@H](N=C(N)N)[C@@H](O)[C@@H]3N=C(N)N)O[C@@H](C)[C@]2(O)C=O)O[C@@H](CO)[C@H](O)[C@H]1O [STREPTOMYCIN] | – | 25 | – | – | 21.6 | – | – | – | – | 18.5 | inactive | inactive | inactive | – | – |
| Cc1nc(-c2ccc(F)cc2)sc1-c1nn(-c2ccccc2)cc1-c1cn(Cc2ccc(Cl)cc2)nn1 | 31.2 µg/mL (≈ 59.3 µM) | – | inactive | inactive | 11.8 | 13.5 | 10.4 | 125 µg/mL (≈ 237 µM) | 14.5 | – | – | – | – | inactive | – |
| Cc1ccc(-c2nc(C)c(-c3nn(-c4ccccc4)cc3-c3cn(Cc4ccccc4)nn3)s2)cc1 | 62.5 µg/mL (≈ 128 µM) | – | 125 µg/mL (≈ 256 µM) | inactive | 11.2 | – | 15.8 | 125 µg/mL (≈ 256 µM) | 18.4 | – | inactive | – | – | inactive | – |
| Cc1nc(-c2ccc(Br)cc2)sc1-c1nn(-c2ccccc2)cc1-c1cn(Cc2ccc(Br)cc2)nn1 | inactive | – | inactive | inactive | – | – | 15 | inactive | – | – | inactive | – | inactive | inactive | inactive |
| Cc1nc(-c2ccc(Cl)cc2)sc1-c1nn(-c2ccccc2)cc1-c1cn(Cc2ccccc2)nn1 | 31.2 µg/mL (≈ 61.4 µM) | 12.8 | 500 µg/mL (≈ 982 µM) | inactive | 11 | 12.3 | 15.2 | 125 µg/mL (≈ 246 µM) | 15.2 | – | – | – | – | – | – |
| Cc1nc(-c2ccc(Cl)cc2)sc1-c1nn(-c2ccccc2)cc1-c1cn(Cc2ccc(Br)cc2)nn1 | 62.5 µg/mL (≈ 106 µM) | 11 | 250 µg/mL (≈ 425 µM) | inactive | 11.8 | 12 | 17.6 | 62.5 µg/mL (≈ 106 µM) | 18.8 | – | – | – | – | – | – |
| OC(Cn1cncn1)(Cn1cncn1)c1ccc(F)cc1F [FLUCONAZOLE] | 7.81 µg/mL (≈ 25.5 µM) | – | 7.81 µg/mL (≈ 25.5 µM) | inactive | – | 18.4 | 20.2 | 7.81 µg/mL (≈ 25.5 µM) | 25.3 | – | – | – | – | inactive | inactive |
| Cc1nc(-c2ccc(Cl)cc2)sc1-c1nn(-c2ccccc2)cc1-c1cn(Cc2ccc(Cl)cc2)nn1 | 125 µg/mL (≈ 230 µM) | 9.8 | inactive | inactive | 11.5 | 12.3 | 11.3 | 62.5 µg/mL (≈ 115 µM) | 14 | – | – | – | – | – | – |
| Cc1nc(-c2ccccc2)sc1-c1nn(-c2ccccc2)cc1-c1cn(Cc2ccc(Br)cc2)nn1 | 62.5 µg/mL (≈ 113 µM) | 12 | 125 µg/mL (≈ 226 µM) | inactive | 13 | 14 | 16.4 | 62.5 µg/mL (≈ 113 µM) | 17.5 | – | – | – | – | – | – |
| Cc1nc(-c2ccccc2)sc1-c1nn(-c2ccccc2)cc1-c1cn(Cc2ccc(F)cc2)nn1 | 125 µg/mL (≈ 254 µM) | 11 | 125 µg/mL (≈ 254 µM) | inactive | 10 | 16.4 | 15.8 | 125 µg/mL (≈ 254 µM) | 14.6 | – | – | – | – | – | – |
| Cc1nc(-c2ccccc2)sc1-c1nn(-c2ccccc2)cc1-c1cn(Cc2ccc(Cl)cc2)nn1 | 31.2 µg/mL (≈ 61.4 µM) | 13.2 | inactive | inactive | 12.2 | 13.6 | 11.5 | 62.5 µg/mL (≈ 123 µM) | 19 | – | – | – | – | – | – |
| Cc1nc(-c2ccc(Br)cc2)sc1-c1nn(-c2ccccc2)cc1-c1cn(Cc2ccc(F)cc2)nn1 | 62.5 µg/mL (≈ 109 µM) | 11.8 | 125 µg/mL (≈ 219 µM) | inactive | 12 | 17 | 12 | 62.5 µg/mL (≈ 109 µM) | 11.7 | – | – | – | – | – | – |
| Cc1nc(-c2ccc(F)cc2)sc1-c1nn(-c2ccccc2)cc1-c1cn(Cc2ccc(Br)cc2)nn1 | 125 µg/mL (≈ 219 µM) | – | 125 µg/mL (≈ 219 µM) | inactive | 11.4 | 16.8 | 14.4 | 62.5 µg/mL (≈ 109 µM) | 16.5 | – | – | – | – | inactive | – |
| Cc1ccc(Cn2cc(-c3cn(-c4ccccc4)nc3-c3sc(-c4ccccc4)nc3C)nn2)cc1 | 31.2 µg/mL (≈ 64 µM) | 10 | inactive | inactive | – | 14 | 11.8 | inactive | 19.5 | – | – | – | – | – | inactive |
| Cc1nc(-c2ccccc2)sc1-c1nn(-c2ccccc2)cc1-c1cn(Cc2ccccc2)nn1 | inactive | – | inactive | inactive | – | – | – | inactive | – | – | – | – | – | – | – |
| Cc1ccc(-c2nc(C)c(-c3nn(-c4ccccc4)cc3-c3cn(Cc4ccc(F)cc4)nn3)s2)cc1 | 62.5 µg/mL (≈ 123 µM) | 10.6 | inactive | inactive | 11.2 | 16.3 | 12.5 | 125 µg/mL (≈ 247 µM) | 16.2 | – | – | – | – | – | – |
| Cc1ccc(-c2nc(C)c(-c3nn(-c4ccccc4)cc3-c3cn(Cc4ccc(Br)cc4)nn3)s2)cc1 | 31.2 µg/mL (≈ 55.1 µM) | 11 | 125 µg/mL (≈ 220 µM) | inactive | 12.2 | 14.4 | 14 | 62.5 µg/mL (≈ 110 µM) | 18.8 | – | – | – | – | – | – |
| C[C@@H](c1nc(-c2ccc(C#N)cc2)cs1)[C@](O)(Cn1cncn1)c1ccc(F)cc1F [RAVUCONAZOLE] | 31.2 µg/mL (≈ 71.4 µM) | – | 7.81 µg/mL (≈ 17.9 µM) | inactive | – | 20.2 | 28.6 | 15.6 µg/mL (≈ 35.7 µM) | 20.1 | – | – | – | – | inactive | inactive |
| Cc1nc(-c2ccc(Cl)cc2)sc1-c1nn(-c2ccccc2)cc1-c1cn(Cc2ccc(F)cc2)nn1 | 62.5 µg/mL (≈ 119 µM) | 12.2 | 250 µg/mL (≈ 474 µM) | inactive | 11.3 | 12.5 | 13.8 | 125 µg/mL (≈ 237 µM) | 20 | – | – | – | – | – | – |
| Cc1nc(-c2ccc(Br)cc2)sc1-c1nn(-c2ccccc2)cc1-c1cn(Cc2ccc(Cl)cc2)nn1 | 62.5 µg/mL (≈ 106 µM) | 11 | 125 µg/mL (≈ 213 µM) | inactive | – | 13.5 | 14.8 | 125 µg/mL (≈ 213 µM) | 14.8 | – | – | – | – | – | inactive |
